Assay results from ChEMBL document CHEMBL5335826, “Biochemical and Structural Studies of the Carminomycin 4-O-Methyltransferase DnrK” (J Nat Prod, 2024).
Activity calls are given as the source filed them. The rule behind the calls is not given here.

Test system: Ambystoma mexicanum
Test: Inhibition of Ambystoma mexicanum tail regeneration at 10 uM
Assay type: functional
Summary of the method: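 Stage 42 Ambystoma mexicanum embryos were manually hatched and anesthetized with benzocaine, then given 2 mm tail amputations. They were reared at 18–19 °C in artificial pond water containing test agent in DMSO (0.1% final DMSO), with solutions changed at 3 and 5 dpa. Regeneration was imaged at 0, 3, 5 and 7 dpa, ending at 7 dpa. DMSO vehicle was the negative control and geldanamycin the positive control.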

| SMILES | tail regeneration inhibition (active/not active) |
| --- | --- |
| COc1cc(O)c2c(c1)C(=O)c1cc3c(c(O)c1C2=O)[C@@H](O[C@@H]1O[C@@H](C)[C@H](OC)[C@@H](O)[C@H]1OC)[C@H](OC)[C@](C)(O)C3=O | Active |
| COc1cccc2c1C(=O)c1c(O)c3c(c(O)c1C2=O)C[C@@](O)(C(C)=O)C[C@@H]3O[C@H]1C[C@H](N)[C@H](O)[C@H](C)O1 | inactive |
| COc1cccc2c1C(=O)c1c(cc3c(c1O)[C@@H](O[C@@H]1O[C@@H](C)[C@H](O)[C@@H](O)[C@H]1OC)[C@H](OC)[C@](C)(O)C3=O)C2=O | inactive |
| CO[C@H]1[C@H](O[C@@H]2c3c(cc4c(c3O)C(=O)c3c(O)cccc3C4=O)C(=O)[C@@](C)(O)[C@H]2OC)O[C@@H](C)[C@H](O)[C@H]1O | inactive |
| CC(=O)[C@]1(O)Cc2c(O)c3c(c(O)c2[C@@H](O[C@H]2C[C@H](N)[C@H](O)[C@H](C)O2)C1)C(=O)c1c(O)cccc1C3=O | inactive |
